# High-throughput results from PubChem BioAssay.
# NR2E3 ag-1 – activates human photoreceptor nuclear receptor NR2E3; GST-NR2E3/biotin-RetCOR TR-FRET, 1536-well; inhibition of corepressor binding, % at 4.78 µM; 320,000 tested, 0.12% active; AID 2300;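 active means percent inhibition above the cutoff of mean plus 3 SD of all tested compounds, set per screening campaign, cut at about 20% in these data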
# Target sequence (Q9Y5X4 whole entry, looked up): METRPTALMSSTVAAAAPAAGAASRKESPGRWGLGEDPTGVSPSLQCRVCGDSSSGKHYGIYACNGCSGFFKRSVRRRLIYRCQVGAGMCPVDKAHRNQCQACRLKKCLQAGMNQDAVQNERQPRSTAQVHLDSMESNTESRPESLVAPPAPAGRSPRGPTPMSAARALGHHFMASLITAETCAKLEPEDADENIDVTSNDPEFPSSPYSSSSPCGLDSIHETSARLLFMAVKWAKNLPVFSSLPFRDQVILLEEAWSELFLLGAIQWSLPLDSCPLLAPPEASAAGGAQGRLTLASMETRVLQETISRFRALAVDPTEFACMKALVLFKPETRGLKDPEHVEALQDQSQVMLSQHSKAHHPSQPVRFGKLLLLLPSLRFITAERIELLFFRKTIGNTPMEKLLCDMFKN
#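 Material: NR2E3–RetCOR corepressor complex | Quantity: 1.35 nM GST-tagged NR2E3 final | Schedule: 5 h at 4 °C | Replication: Singlicate compound wells | Reagent: RetCOR corepressor, biotinylated, 7 nM | Controls: Biotin wells as high control, 0.6% DMSO wells as low control | Signal: TR-FRET, Eu(K)-anti-GST donor, streptavidin-D2 acceptor, ex 340, em 617/671 nm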
# V-ATPase pH – yeast V-ATPase proton transport regulation by pHLuorin | S. cerevisiae, pHLuorin cytosolic pH fluorescence | AID 504577 | response, % at 10 µM | 350,000 tested, 0.37% active; in the data active means response mostly above about 7.3%, no sharp cut-off; inactive means mostly below about 5.4%; further: actives read high
# GalR3 antagonist – human GalR3 antagonism. O60755. HEK293 GalR3-CNG cAMP membrane potential fluorescence; galR3 body fused to GalR1 C-terminus. inhibition, % at 3 µM. 360,000 tested, 0.44% active;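 active means inhibition above the screen-wide average plus 3 SD, cut at about 13% in these data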;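 further: forskolin and galanin both at EC90 stimulate the cells; cAMP rise reported by CNG channel membrane potential dye signal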
# Target sequence (O60755 1-299 limits assumed): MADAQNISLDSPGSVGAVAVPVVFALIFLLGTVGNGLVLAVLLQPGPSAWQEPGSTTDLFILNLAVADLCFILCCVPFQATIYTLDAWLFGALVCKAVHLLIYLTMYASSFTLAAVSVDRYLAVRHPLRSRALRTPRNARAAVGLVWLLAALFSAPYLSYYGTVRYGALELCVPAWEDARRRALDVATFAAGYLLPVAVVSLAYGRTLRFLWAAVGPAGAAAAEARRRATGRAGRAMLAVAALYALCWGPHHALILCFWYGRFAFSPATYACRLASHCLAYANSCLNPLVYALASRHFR
# HIV Env fusion – blocks HIV Env-driven cell-cell fusion. HeLa-JRFL Env/CEM21 cell fusion, luciferase. inhibition, % at 12.3 µM. 360,000 tested, 1.1% active. AID 651610;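 active means mean replicate inhibition score of at least 50 and every replicate individually at or above 50; inconclusive means only one of the two criteria met; inactive means mean below 50 and not all replicates reaching 50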
# NR2E3 ag-2 – activates human NR2E3 receptor; Q9Y5X4; CHO-S Gal4-NCOR/VP16-NR2E3 two-hybrid, luciferase; inhibition of corepressor binding, % at 3.98 µM; AID 602229; 360,000 tested, 0.35% active;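 active means inhibition above the mean of all tested compounds plus 3 SD, cut at about 70% in these data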;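 further: higher means lower luciferase signal from less NR2E3 corepressor binding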
# GAA850 FXN act – frataxin GAA850 promoter activation; AID 540364; activation, % at 6 µM; 360,000 tested, 0.56% active; HEK293 lucGAA850 FXN promoter luciferase reporter, 24 h; percent of 10 µM SAHA response;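 active means activation above the average of all compounds screened plus 3 SD, cutoff fixed separately per campaign, cut at about 7.5% in these data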
# GAA30 FXN cntr – GAA30 FXN promoter activation counter-screen | shares compounds with GAA850 FXN act | HEK293 lucGAA30 FXN promoter luciferase, 24 h; DMSO = 0%, 5 µM ipriflavone = 100% | 1,900 tested, 66% active | activation, % at 6 µM;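 active means mean activation above the mean of solvent-only control wells plus 3 SD, cut at about 22% in these data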;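 further: counterscreen of GAA850 promoter hits where activity marks nonselective or luminescence artifacts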
# GAA850 confirm – confirmation of GAA850 frataxin (FXN) promoter activators | shares compounds with GAA850 FXN act | HEK293 lucGAA850 FXN promoter luciferase reporter, 24 h; 100% = activation by SAHA | activation, % at 6 µM | 1,900 tested, 86% active;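 active means mean activation above a set limit taken from the primary screen, cut at about 8% in these data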
# Numbers stand for hits; - = inactive; ? = inconclusive; . = no result given. Hits are enriched below; roughly 2.2% of the tested compounds scored in any of these assays.
SMILES,NR2E3 ag-1,V-ATPase pH,GalR3 antagonist,HIV Env fusion,NR2E3 ag-2,GAA850 FXN act,GAA30 FXN cntr,GAA850 confirm
COc1nc(NCCO)nc(Nc2ccccc2F)n1,-,-,-,-,-,14,86,25
CC(=O)N1CN(S(=O)(=O)c2ccc(C)cc2)CC1C (stereo not given),-,-,-,.,-,12.2,-,-
COCC(=O)Nc1ccc2c(c1)C(=O)N(C)C[C@@H](OC)[C@H](C)CN(C(C)=O)[C@@H](C)CO2,.,.,.,-,.,.,.,.
O=C(NCCCCCCNC(=O)OCc1ccccc1)OCc1ccccc1,.,-,-,-,-,-,.,.
Cc1noc(C)c1NC(=O)Nc1ccc2c(c1)C(=O)N([C@H](C)CO)C[C@H](C)[C@H](CN(C)S(=O)(=O)c1ccccc1)OCCCC[C@@H](C)O2,.,.,.,-,.,.,.,.
COc1ccccc1NC(=O)CN1CCC(n2c(C)nc3cc(F)ccc32)CC1,-,-,-,-,-,9.1,-,7.8
COc1cccc(-c2cnc3c(c2)C(=O)N([C@@H](C)CO)C[C@@H](C)[C@@H](CN(C)C(=O)CN(C)C)O3)c1,.,.,.,-,.,.,.,.
CC1=C([N+](=O)[O-])C(c2cccc(Br)c2)C2=C(N1)c1ccccc1C2=O (stereo not given),-,-,-,138.5,-,15.0,-,34.6
C[C@@H]1CN([C@H](C)CO)C(=O)c2cc(NC(=O)C3CCCCC3)ccc2O[C@@H](C)CCCCO[C@H]1CN(C)C(=O)c1ccccc1,.,.,.,-,.,.,.,.
O=S(=O)(NCc1ccccn1)c1ccc2ccccc2c1,-,-,-,-,-,-,.,.
C[C@@H]1CN([C@H](C)CO)C(=O)c2cc(NC(=O)Nc3ccc(F)cc3)ccc2O[C@@H](C)CCCCO[C@@H]1CN(C)Cc1ccc(Cl)c(Cl)c1,.,.,.,-,.,.,.,.
CCc1ccc(C(=O)NCC2(c3ccccc3)CCOCC2)o1,.,-,-,.,-,7.8,95,25
COC(=O)CN1C(c2ccc(Cl)cc2)=Nc2ccc(Cl)cc2C1c1ccccc1 (stereo not given),-,-,-,80,-,13,-,11
Cc1ccc(-c2csc3nc[nH]c(=S)c23)cc1,-,-,-,-,-,-,.,.
NNC(=O)CN1C(c2ccccc2Br)=Nc2ccc(Br)cc2C1c1ccccc1 (stereo not given),-,-,-,.,-,9.2,-,8.7
C[C@H](CO)N1C[C@H](C)[C@@H](CN(C)C(=O)Nc2ccc(F)cc2)Oc2ccc(NS(=O)(=O)c3cn(C)cn3)cc2C1=O,.,.,.,-,.,.,.,.
Cc1cc(Cl)ccc1OC(C)C(=O)Nc1ccc(S(=O)(=O)N2CCOCC2)cc1 (stereo not given),-,-,-,-,-,-,.,.
Cc1cc(/C=N/Nc2nc(N3CCOCC3)nc(N3CCOCC3)n2)c(C)n1-c1ccccc1,-,-,-,-,-,-,.,.
COc1cccc(C2c3c(-c4cc(Cl)c(C)cc4O)n[nH]c3C(=O)N2Cc2cccnc2)c1 (stereo not given),-,-,-,.,-,-,.,.
COc1ccc(N2C(=O)N3[C@H](c4ccc(Cl)cc4)[C@@H]4C(=O)N(C5CCCCC5)C(=O)[C@@H]4[C@]3(C)C2=O)cc1,-,-,-,85,-,14,-,-
Cc1ccc(S(=O)(=O)N(C)C[C@H]2OCCCC[C@H](C)Oc3ccc(NC(=O)Nc4cccc5ccccc45)cc3C(=O)N([C@H](C)CO)C[C@@H]2C)cc1,.,.,.,-,.,.,.,.
Cc1cccc(/C(N)=N/OC(=O)c2ccc3c(c2)OCO3)c1,-,-,-,-,-,7.9,105,39
COC(=O)[C@]1(C)N[C@H](CN(C)C(=O)Nc2ccc(OC)cc2)[C@@H]2C(=O)N(Cc3ccccc3)C(=O)[C@@H]21,.,-,-,?,-,8.3,-,17
CCN(C[C@H]1N[C@@](C)(C(=O)OC)[C@H]2C(=O)N(Cc3ccccc3)C(=O)[C@@H]12)C(=O)Nc1ccc(F)cc1,.,-,-,57,-,15,25,-
Cc1ccn(CC(=O)N2CCCC(C(=O)c3cccc4ccccc34)C2)n1 (stereo not given),-,-,-,-,-,-,.,.
SMILES,NR2E3 ag-1,V-ATPase pH,GalR3 antagonist,HIV Env fusion,NR2E3 ag-2,GAA850 FXN act,GAA30 FXN cntr,GAA850 confirm
C[C@@H]1CN([C@@H](C)CO)C(=O)c2cc(-c3ccc(F)cc3)cnc2O[C@@H]1CN(C)C(=O)c1ccncc1,.,.,.,-,.,.,.,.
Cc1ccc(-c2nc(NCc3cccnc3)c3ccccc3n2)cc1,-,-,-,.,-,7.7,30,13
CO[C@@H]1CN(C)C(=O)c2ccc(NC(=O)Nc3ccccc3F)cc2OC[C@H](C)N(C(C)=O)C[C@@H]1C,.,.,.,-,.,.,.,.
Cc1noc(C)c1NC(=O)Nc1ccc2c(c1)CC(=O)N([C@H](C)CO)C[C@@H](C)[C@H](CN(C)S(=O)(=O)c1c(C)noc1C)O2,.,.,.,-,.,.,.,.
COc1ccc(NC(=O)Nc2ccc3c(c2)C(=O)N([C@@H](C)CO)C[C@H](C)[C@@H](CN(C)Cc2ccc(C(F)(F)F)cc2)O3)cc1,.,.,.,-,.,.,.,.
Cc1ccnc(NC(=O)CNC(=O)COc2ccccc2)c1,-,-,-,-,-,7.9,99.9,40.0
COc1ccc(N2C(=O)CC(N(CCc3ccc(OC)c(OC)c3)C(=S)Nc3ccccc3)C2=O)cc1 (stereo not given),-,-,-,?,-,8.4,-,11
NC(=O)C1=CC2C3C=CC2(O)C(=O)OC3O1 (stereo not given),.,-,-,-,-,8.3,-,16.1
C[C@H](CO)N1C[C@H](C)[C@H](CN(C)C(=O)Nc2ccc(F)cc2)Oc2ccc(NC(=O)Nc3ccc(F)cc3)cc2C1=O,.,.,.,-,.,.,.,.
C/C=C/c1cnc2c(c1)C(=O)N([C@@H](C)CO)C[C@H](C)[C@@H](CN(C)C(=O)Cc1ccccn1)O2,.,.,.,-,.,.,.,.
Nc1c(Br)cc2oc(-c3ccccc3)nc2c1Br,-,-,-,.,-,7.9,102,41
CCOc1cc([N+](=O)[O-])c2nc(N)sc2c1,-,-,-,-,-,7.9,39,19
O=C(C(Cc1ccccc1)NS(=O)(=O)c1cccc2cccnc12)N1CCc2ccccc21 (stereo not given),-,-,-,55,-,13,24,9.1
Cc1cc(C)c2c(N)c3cccc(C)c3nc2n1,-,-,-,-,-,8.0,-,143
Cc1cc(C)nc(Nc2n[nH]c(-c3ccc(N)cc3)n2)n1,-,-,-,-,-,8.2,93,34
Cc1ccc(NC(=O)c2c(Cl)nc3ccccn23)cc1,-,-,-,-,-,10,116,37
